Data: ChEMBL document CHEMBL4020840, “Synthesis and Biological Evaluation of Selenium-Containing 4-Anilinoquinazoline Derivatives as Novel Antimitotic Agents” (J Med Chem, 2018)

How the values were obtained:
A549 [1] = assay: Induction of apoptosis in human A549 cells assessed as necrotic cells at 2 nM after 24 hrs by Annexin V-FITC/propidium iodide staining based flow cytometry (reference value: 0.10%); assay type: functional
A549 [2] = assay: Induction of apoptosis in human A549 cells assessed as early apoptotic cells at 4 nM after 24 hrs by Annexin V-FITC/propidium iodide staining based flow cytometry (reference value: 0.98%); assay type: functional
A549 [3] = assay: Induction of apoptosis in human A549 cells assessed as live cells at 2 nM after 48 hrs by Annexin V-FITC/propidium iodide staining based flow cytometry (reference value: 98.49%); assay type: functional
HeLa = assay: Antiproliferative activity against human HeLa cells after 48 hrs by MTT assay; assay type: functional, cell-based
Outline: (§1)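 MTT assay: log-phase cells plated at 5 × 10³/well for 24 h, then exposed to a range of test concentrations for 48 h. MTT (5 mg/mL) added for 4 h, formazan dissolved in DMSO, absorbance read at 570 nm. IC50 is the concentration giving 50% growth inhibition, from dose-response curves; at least three independent experiments, mean ± SE.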

A549 [4] = assay: Growth inhibition of human A549 cells after 48 hrs by MTT assay; assay type: functional, cell-based; settings: A549, 48 h
HepG2 = assay: Growth inhibition of human HepG2 cells after 48 hrs by MTT assay; assay type: functional, cell-based; settings: HepG2, 48 h; outline: as §1
A549 [5] = assay: Cell cycle arrest in human A549 cells assessed as accumulation at G2/M phase at 4 nM up to 24 hrs by propidium iodide staining based flow cytometry (reference value: 10.13%); assay type: functional
Outline: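 A549 seeded in six-well plates at 3 × 10⁵ cells/well and treated for 12 or 24 h; vehicle 0.01% DMSO. Cells fixed overnight in ice-cold 70% ethanol, treated with RNase A at 37 °C for 30 min, then stained with PI at 4 °C for 30 min. About 10 000 events acquired by flow cytometry at 488 nm; three experiments.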

A549 [6] = assay: Induction of apoptosis in human A549 cells assessed as live cells at 4 nM after 48 hrs by Annexin V-FITC/propidium iodide staining based flow cytometry (reference value: 98.49%); assay type: functional
MDA-MB-231 = assay: Growth inhibition of human MDA-MB-231 cells after 48 hrs by MTT assay; assay type: functional, cell-based; settings: MDA-MB-231, 48 h; outline: as §1
A549 [7] = assay: Induction of apoptosis in human A549 cells assessed as early apoptotic cells at 4 nM after 48 hrs by Annexin V-FITC/propidium iodide staining based flow cytometry (reference value: 1.48%); assay type: functional
A549 [8] = assay: Induction of apoptosis in human A549 cells assessed as late apoptotic cells at 2 nM after 48 hrs by Annexin V-FITC/propidium iodide staining based flow cytometry (reference value: 0.03%); assay type: functional
A549 [9] = assay: Induction of apoptosis in human A549 cells assessed as early apoptotic cells at 2 nM after 24 hrs by Annexin V-FITC/propidium iodide staining based flow cytometry (reference value: 0.98%); assay type: functional
[10] = Resistance factor, ratio of IC50 for human A549/CDDP cells to IC50 for human A549 cells; assay type: functional
Outline: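 MTT assay: log-phase cells were seeded at 5 × 10³/well for 24 h, then exposed to a concentration series for 48 h. MTT (5 mg/mL) was added for 4 h, formazan was dissolved in DMSO, and A570 was read. IC50 values came from dose–response curves of at least three independent experiments. Resistance factor = IC50 in the resistant line / IC50 in the parental sensitive line.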

RKO = assay: Growth inhibition of human RKO cells after 48 hrs by MTT assay; assay type: functional, cell-based; outline: as §1
[11] = Selectivity index, ratio of IC50 for HLF to IC50 for human A549 cells
Outline: (§2)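 MTT assay in normal cells and A549: seeding at 5 × 10³ cells/well for 24 h, 48 h compound exposure, then 5 mg/mL MTT for 4 h, DMSO solubilisation and absorbance at 570 nm. IC50 values came from dose–response curves of at least three independent experiments. Selectivity ratio = IC50 in normal cells / IC50 in A549.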

A549 [12] = assay: Induction of apoptosis in human A549 cells assessed as early apoptotic cells at 2 nM after 48 hrs by Annexin V-FITC/propidium iodide staining based flow cytometry (reference value: 1.48%); assay type: functional
[13] = Inhibition of porcine brain tubulin polymerization measured every 60 secs for 90 mins by DAPI staining based fluorescence assay; design: species or system Sus scrofa
Outline: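 Purified tubulin was tested in a kit assay. Final buffer: 80 mM PIPES sesquisodium (pH 6.9), 2.0 mM MgCl₂, 0.5 mM EGTA, 1 mM GTP, 10.2% glycerol. Compound (0.1–10 μM) was prewarmed at 37 °C for 1 min before tubulin was added. DAPI reporter fluorescence (ex 340 / em 410 nm) was read every 60 s for 90 min. Area under the curve gave percent inhibition versus control and the IC50.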

HCT-116 = assay: Growth inhibition of human HCT116 cells after 48 hrs by MTT assay; assay type: functional, cell-based; settings: HCT-116, 48 h; outline: as §1
[14] = Growth inhibition of human HepG2/DOX cells after 48 hrs by MTT assay; assay type: functional, cell-based; outline: as §1
[15] = Selectivity index, ratio of IC50 for human LO2 cells to IC50 for human A549 cells; assay type: functional; outline: as §2
A549 [16] = assay: Induction of apoptosis in human A549 cells assessed as necrotic cells at 4 nM after 24 hrs by Annexin V-FITC/propidium iodide staining based flow cytometry (reference value: 0.10%); assay type: functional
A549 [17] = assay: Induction of apoptosis in human A549 cells assessed as live cells at 4 nM after 24 hrs by Annexin V-FITC/propidium iodide staining based flow cytometry (reference value: 98.84%); assay type: functional
MCF7 = assay: Antiproliferative activity against human MCF7 cells after 48 hrs by MTT assay; assay type: functional, cell-based; settings: MCF7, 48 h; outline: as §1
A549 [18] = assay: Induction of apoptosis in human A549 cells assessed as necrotic cells at 4 nM after 48 hrs by Annexin V-FITC/propidium iodide staining based flow cytometry relative to control; assay type: functional
A549 [19] = assay: Induction of apoptosis in human A549 cells assessed as late apoptotic cells at 4 nM after 48 hrs by Annexin V-FITC/propidium iodide staining based flow cytometry (reference value: 0.03%); assay type: functional
A549 [20] = assay: Induction of apoptosis in human A549 cells assessed as late apoptotic cells at 4 nM after 24 hrs by Annexin V-FITC/propidium iodide staining based flow cytometry (reference value: 0.08%); assay type: functional
[21] = Antiproliferative activity against HLF after 48 hrs by MTT assay; assay type: cell-based; settings: Homo sapiens; outline: as §1
[22] = Selectivity index, ratio of IC50 for human BJ cells to IC50 for human A549 cells; assay type: functional; outline: as §2
L02 = assay: Antiproliferative activity against human LO2 cells after 48 hrs by MTT assay; assay type: cell-based; settings: L02, 48 h; outline: as §1
LoVo = assay: Growth inhibition of human LoVo cells after 48 hrs by MTT assay; assay type: functional, cell-based; outline: as §1
A549/CDDP = assay: Growth inhibition of human A549/CDDP cells after 48 hrs by MTT assay; assay type: functional, cell-based; outline: as §1
BJ = assay: Antiproliferative activity against human BJ cells after 48 hrs by MTT assay; assay type: cell-based; outline: as §1
MGC-803 = assay: Antiproliferative activity against human MGC803 cells after 48 hrs by MTT assay; assay type: functional, cell-based; settings: MGC-803, 48 h; outline: as §1
A549 [23] = assay: Induction of apoptosis in human A549 cells assessed as necrotic cells at 2 nM after 48 hrs by Annexin V-FITC/propidium iodide staining based flow cytometry relative to control; assay type: functional
A549 [24] = assay: Induction of apoptosis in human A549 cells assessed as late apoptotic cells at 2 nM after 24 hrs by Annexin V-FITC/propidium iodide staining based flow cytometry (reference value: 0.08%); assay type: functional
A549 [25] = assay: Induction of apoptosis in human A549 cells assessed as live cells at 2 nM after 24 hrs by Annexin V-FITC/propidium iodide staining based flow cytometry (reference value: 98.84%); assay type: functional

SMILES: Cc1nc(N(C)c2ccc([Se]C#N)cc2)c2ccccc2n1
- Activity (A549 [1]): 1.11%
- Activity (A549 [2]): 27.46%
- Activity (A549 [3]): 74.73%
- IC50 (HeLa): 9 nM
- IC50 (A549 [4]): 11 nM
- IC50 (HepG2): 9 nM
- Activity (A549 [5]): 69.69%
- Activity (A549 [6]): 40.54%
- IC50 (MDA-MB-231): 20 nM
- Activity (A549 [7]): 21.45%
- Activity (A549 [8]): 5.78%
- Activity (A549 [9]): 13.55%
- Ratio IC50 [10]: 3.56
- IC50 (RKO): 9 nM
- Ratio IC50 [11]: 4.6
- Activity (A549 [12]): 17.56%
- IC50 [13]: 3120 nM
- IC50 (HCT-116): 15 nM
- IC50 [14]: 29 nM
- Ratio IC50 [15]: 4.1
- Activity (A549 [16]): 1.77%
- Activity (A549 [17]): 64.96%
- IC50 (MCF7): 19 nM
- Activity (A549 [18]): 7.59%
- Activity (A549 [19]): 29.41%
- Activity (A549 [20]): 5.58%
- IC50 [21]: 41 nM
- Ratio IC50 [22]: 3.7
- IC50 (L02): 37 nM
- IC50 (LoVo): 32 nM
- IC50 (A549/CDDP): 32 nM
- IC50 (BJ): 33 nM
- IC50 (MGC-803): 12 nM
- Activity (A549 [23]): 1.94%
- Activity (A549 [24]): 2.38%
- Activity (A549 [25]): 82.96%
